Experimental data published in ChEMBL document CHEMBL4041502, “Zoanthamine-Type Alkaloids from the Zoanthid Zoanthus kuroshio Collected in Taiwan and Their Effects on Inflammation” (2016).

How the values were obtained:
[1] = tested on: Neutrophil; assay: Anti-inflammatory activity in human neutrophils assessed as inhibition of fMLP/CB-induced superoxide anion production by measuring reduction of ferricytochrome c at 10 uM pretreated for 5 mins followed by fMLP/CB addition measured after 10 mins by spectrophotometric method relative to control; format: functional
How it was run: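 Donor neutrophils (healthy, 20−35 y) held 2 min at 37 °C in 0.5 mg/mL ferricytochrome c with 1 mM Ca2+, then 5 min with compound, then fMLP 100 nM/cytochalasin B 1 μg/mL for 10 min. Continuous 550 nm read with stirring. SOD-inhibitable (100 U/mL) difference converted using ε = 21.1/mM/10 mm. Inhibition % at 10 μM, mean ± SEM (n = 3, 4).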

[2] = tested on: Neutrophil; assay: Anti-inflammatory activity in human neutrophils assessed as inhibition of fMLP/CB-induced elastase release at 10 uM using MeO-Suc-Ala-Ala-Pro-Val-p-nitroanilide as a substrate pretreated for 5 mins followed by fMLP/CB addition relative to control; format: functional
How it was run: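 Neutrophils from healthy donors aged 20−35 (venipuncture), equilibrated at 37 °C for 2 min with 100 μM MeO-Suc-Ala-Ala-Pro-Val-p-nitroanilide, then exposed to compound 5 min. Stimulus: 100 nM fMLP plus 0.5 μg/mL cytochalasin B. Elastase release followed continuously at 405 nm. Percent inhibition at 10 μM versus control, mean ± SEM (n = 3, 4).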

SMILES | inhibition at 10 µM [1] [%] | inhibition at 10 µM [2] [%]
CC1=CC(=O)[C@@H]2[C@@H](C1)[C@]13CO[C@@]4([C@H]1Cl)N1C[C@H]5C[C@H](C)C[C@]1(CC[C@@]4(C)[C@]1(COC(=O)C1)[C@H]3C(=O)[C@@H]2C)O5 | 23 | 25
CC1=CC(=O)[C@@H]2[C@@H](C1)[C@]13CO[C@@]4([C@H]1O)N1C[C@H]5C[C@H](C)C[C@]1(CC[C@@]4(C)[C@]1(COC(=O)C1)[C@H]3C(=O)[C@@H]2C)O5 | 9 | 6
CC1=CC(=O)[C@H]2[C@@H](C1)[C@]13CO[C@@]4([C@H]1O)N1C[C@H]5C[C@H](C)C[C@]1(CC[C@@]4(C)[C@]1(COC(=O)C1)[C@H]3C(=O)[C@@H]2C)O5 | 15 | 13
CC1=CC(=O)[C@@H]2[C@@H](C1)C13C=C4N5C[C@H]6C[C@H](C)C[C@]5(CC[C@@]4(C)[C@]4(COC(=O)C4)[C@H]1[C@@](O)(OC3)[C@@H]2C)O6 | 17 | 17
CC1=CC(=O)[C@@H]2[C@@H](C1)C13C=C4N5C[C@H]6C[C@H](C)[C@@H](I)[C@]5(CC[C@@]4(C)[C@]4(COC(=O)C4)[C@H]1[C@@](O)(OC3)[C@@H]2C)O6 | 24 | 43
CC1=CC(=O)[C@@H]2[C@@H](C1)[C@]13CO[C@@]4([C@H]1O)N1C[C@H]5C[C@H](C)C[C@@]1(O5)[C@@H](O)C[C@@]4(C)[C@]1(COC(=O)C1)[C@H]3C(=O)[C@@H]2C | 11 | 27
CO[C@@H]1[C@@H](C)C[C@@H]2CN3[C@@]1(CC[C@@]1(C)[C@]4(COC(=O)C4)[C@H]4C(=O)[C@H](C)[C@@H]5C(=O)C=C(C)C[C@H]5[C@@]45CO[C@@]31C5=O)O2 | 20 | 33
CC1=CC(=O)[C@@H]2[C@@H](C1)[C@]13CO[C@@]4(C1=O)N1C[C@H]5C[C@H](C)C[C@]1(CC[C@@]4(C)[C@]1(COC(=O)C1)[C@H]3C(=O)[C@@H]2C)O5 | 7 | 27
CC1=CC(=O)[C@@H]2[C@@H](C1)[C@]13CO[C@@]4(C1=O)N1C[C@H]5C[C@H](C)C[C@@]1(O5)[C@@H](O)C[C@@]4(C)[C@]1(COC(=O)C1)[C@H]3C(=O)[C@@H]2C | 13 | 15
O=c1cc(N2CCOCC2)oc2c(-c3ccccc3)cccc12 [LY-294002] | 99 | 73
CC1=CC(=O)[C@@H]2[C@@H](C1)C13C=C4N5C[C@@H]6O[C@@]5(CC[C@@]4(C)[C@]4(COC(=O)C4)[C@H]1[C@@](O)(OC3)[C@@H]2C)C[C@@H](C)[C@@H]6O | 14 | 25
CC1=CC(=O)[C@H]2[C@@H](C1)[C@]13CO[C@@]4(C1=O)N1C[C@H]5C[C@H](C)C[C@]1(CC[C@@]4(C)[C@]1(COC(=O)C1)[C@H]3C(=O)[C@@H]2C)O5 | 14 | 23
CC1=CC(=O)[C@@H]2[C@@H](C1)[C@]1(C)C=C3N4C[C@H]5C[C@H](C)C[C@]4(CC[C@@]3(C)[C@]3(COC(=O)C3)[C@H]1C(=O)[C@@H]2C)O5 | 18 | 30
